Data reported in ChEMBL document CHEMBL3797041, “Discovery of potent, reversible MetAP2 inhibitors via fragment based drug discovery and structure based drug design-Part 2” (Bioorg Med Chem Lett, 2016).
pIC50: −log10 of the molar value.

What was measured:
Mus musculus [1] = experiment: Toxicity in diet-induced obese mouse model assessed as effect on activity levels at 30 mg/kg, po qd for 7 days; assay type: organism-based; settings: in vivo, 168 h
Procedure, shortened: (§1)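 DIO mice were dosed by oral gavage once daily for 7 days, with a vehicle-dosed cohort as the comparator. Body weight was read relative to the vehicle group, and food intake and activity levels were monitored in dosed and vehicle cohorts. In some studies, animals were first acclimated to gavage for a few weeks, until their weights stopped changing, before dosing began.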

[2] = Clearance in Sprague-Dawley rat at 2.9 mg/kg, po; assay type: ADME, organism-based; settings: in vivo
[3] = AUC in Sprague-Dawley rat at 2.9 mg/kg, po; assay type: ADME, organism-based; settings: in vivo
[4] = Half life in Sprague-Dawley rat at 2.9 mg/kg, po; assay type: ADME, organism-based; settings: in vivo
Mus musculus [5] = experiment: Toxicity in diet-induced obese mouse model assessed as effect on food intake at 30 mg/kg, po qd for 7 days; assay type: organism-based; settings: in vivo, 168 h; procedure, shortened: as §1
Cytochrome P450 1A2 = molecular target: T1, Cytochrome P450 1A2 (Homo sapiens, UniProt P05177); experiment: Inhibition of human CYP1A2 expressed in Escherichia coli DH5alpha; assay type: ADME
T1 sequence (P05177 whole entry): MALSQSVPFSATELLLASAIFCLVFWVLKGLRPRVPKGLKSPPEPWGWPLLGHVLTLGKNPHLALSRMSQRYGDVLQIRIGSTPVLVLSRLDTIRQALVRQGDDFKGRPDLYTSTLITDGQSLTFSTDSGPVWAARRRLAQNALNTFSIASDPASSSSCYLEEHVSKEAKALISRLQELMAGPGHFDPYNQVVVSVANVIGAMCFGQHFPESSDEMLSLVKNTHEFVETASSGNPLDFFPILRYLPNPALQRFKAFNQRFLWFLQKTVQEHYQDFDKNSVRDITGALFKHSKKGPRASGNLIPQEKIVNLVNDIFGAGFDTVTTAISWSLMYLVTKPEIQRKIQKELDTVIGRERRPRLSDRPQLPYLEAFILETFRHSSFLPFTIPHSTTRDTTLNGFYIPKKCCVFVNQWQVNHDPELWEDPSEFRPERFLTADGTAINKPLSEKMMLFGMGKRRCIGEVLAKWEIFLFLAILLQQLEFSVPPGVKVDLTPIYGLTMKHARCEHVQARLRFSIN

Rattus norvegicus = experiment: Volume of distribution in Sprague-Dawley rat at 2.9 mg/kg, po; assay type: ADME, organism-based; settings: in vivo
Mus musculus [6] = experiment: Antiobesity in diet-induced obese mouse model assessed as decrease in body weight at 30 mg/kg, po qd for 7 days relative to control; assay type: functional; settings: 168 h; procedure, shortened: as §1
[7] = Oral bioavailability in Sprague-Dawley rat at 2.9 mg/kg; assay type: ADME, organism-based; settings: in vivo

pIC50 (Cytochrome P450 1A2) | SMILES | other results
7.30 | Fc1cc2c3[nH]ncc3n(-c3cccnc3)c2cc1F | –
7.20 | Clc1ccc2c3[nH]ncc3n(-c3cccnc3)c2c1 | –
6.90 | Fc1ccc2c(c1)c1[nH]ncc1n2-c1cccnc1 | –

More lines, now with the values behind:

SMILES | pIC50 (Cytochrome P450 1A2) | other results
Cc1nc2[nH]cnc2cc1-n1c2ccc(F)cc2c2[nH]ncc21 | 5.50 | Activity (Mus musculus [1]): Non-toxic; CL/F [2]: 17.2 mL/min/kg; AUC [3]: 2240 ng·h/mL; half-life [4]: 6 h; Activity (Mus musculus [5]): Non-toxic; Vd (Rattus norvegicus): 1.597 L/kg; inhibition in vivo at 30 mg/kg (Mus musculus [6]): 4%; bioavailability [7]: 70%
O=C(NCCO)c1ccc(-n2c3ccc(F)cc3c3[nH]ncc32)cc1 | 5.10 | –
Cc1cc(C(=O)NCCO)ccc1-n1c2ccc(F)cc2c2[nH]ncc21 | 5.10 | –
Cc1nc2c(cc1-n1c3ccc(F)cc3c3[nH]ncc31)ncn2C | 4.70 | –
Cc1c(-n2c3ccc(F)cc3c3[nH]ncc32)cnc2[nH]cnc12 | < 4.30 | –
Nc1ncc(-n2c3ccc(F)cc3c3[nH]ncc32)cc1Cl | 6.80 | –
